Source: ChEMBL document CHEMBL4304743, “Discovery of ( E)- N1-(3-Fluorophenyl)- N3-(3-(2-(pyridin-2-yl)vinyl)-1 H-indazol-6-yl)malonamide (CHMFL-KIT-033) as a Novel c-KIT T670I Mutant Selective Kinase Inhibitor for Gastrointestinal Stromal Tumors (GISTs)” (J Med Chem, 2019)
Calls of active or inactive are those of the source. No cut-off for these calls is given here.

Legend:
[1] = tested on: Mast/stem cell growth factor receptor Kit (Homo sapiens), P10721 [D816H]; test: Inhibition of TEL fused c-KIT D816H mutant (unknown origin) transfected in mouse BAF3 cells assessed as growth inhibition after 72 hrs by CCK8 assay; type: cell-based
Method in brief: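 Tel-c-KIT-transformed BaF3 lines (IL-3 independent) kept in RPMI 1640 with 10% FBS, 2% L-glutamine and pen/strep. Cells at 1.5 to 5 × 10^4 cells/mL mixed with graded compound and incubated 72 h at 37 °C, 5% CO2. Viability by CCK-8 absorbance at 450 nm, normalized to DMSO. GI50 from dose–response fit.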

[2] = target: Mast/stem cell growth factor receptor Kit (Homo sapiens, UniProt P10721); test: Inhibition of wild type c-KIT phosphorylation at Y823 residue in human COLO320DM cells after 2 hrs by Western blot analysis; type: cell-based
[3] = target: Serine/threonine-protein kinase Nek1 (Homo sapiens) (UniProt Q96PY6); test: Binding affinity to wild-type human partial length NEK1 (M1 to K278 residues) expressed in bacterial expression system assessed as enzyme remaining activity at 1 uM by Kinomescan assay relative to control
Method in brief: (§1)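 KINOMEscan competition binding panel of 468 kinases and mutants, compound at 1 μM; binding reported as percent of control.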

[4] = target: T1, Platelet-derived growth factor receptor beta (Homo sapiens, UniProt P09619); test: Binding affinity to wild-type human partial length PDGFRB (V582 to Y1009 residues) expressed in bacterial expression system assessed as enzyme remaining activity at 1 uM by Kinomescan assay relative to control; method in brief: as §1
[5] = target: Casein kinase I isoform alpha (Homo sapiens, UniProt P48729); test: Inhibition of wild-type human partial length CSNK1A1 (M1 to L301 residues) expressed in mammalian expression system after 1 hr by Z-LYTE assay
[6] = target: Serine/threonine-protein kinase Nek1 (Homo sapiens, UniProt Q96PY6); test: Inhibition of wild-type human partial length NEK1 (M1 to K278 residues) expressed in bacterial expression system after 1 hr by Z-LYTE assay
[7] = target: Platelet-derived growth factor receptor alpha (Homo sapiens, UniProt P16234); test: Inhibition of wild-type human partial length PDGFRA (V575 to D1002 residues) expressed in mammalian expression system after 1 hr by Z-LYTE assay
[8] = target: T1, Platelet-derived growth factor receptor beta; test: Inhibition of wild-type human partial length PDGFRB (V582 to Y1009 residues) expressed in bacterial expression system after 1 hr by Z-LYTE assay
[9] = target: Serine/threonine-protein kinase pim-3 (Homo sapiens, UniProt Q86V86); test: Inhibition of wild-type human partial length PIM3 (G16 to A317 residues) expressed in bacterial expression system after 1 hr by Z-LYTE assay
[10] = tested on: Mast/stem cell growth factor receptor Kit (Homo sapiens), P10721 [UNDEFINED MUTATION]; test: Inhibition of c-KIT 560 to 578 deletion/T670I double mutant in human GISTT1 cells assessed as reduction in c-KIT autophosphorylation at Y719 residue at 0.1 uM to 3 uM after 1 hr by Western blot analysis; type: cell-based
Method in brief: (§2)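 Serial compound dilutions applied for 1 h to GIST-T1, GIST-T1-T670I (CRISPR/Cas9 T670I knock-in, clone confirmed by Sanger sequencing) or GIST-5R cells in DMEM with 10% FBS. Cells then lysed and phospho-proteins detected by standard Western blotting.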

[11] = tested on: Mast/stem cell growth factor receptor Kit (Homo sapiens), P10721 [UNDEFINED MUTATION]; test: Inhibition of c-KIT 560 to 578 deletion mutant in human GISTT1 cells assessed as reduction in c-KIT autophosphorylation at Y823 residue at 0.1 uM to 3 uM after 1 hr by Western blot analysis; type: cell-based; method in brief: as §2
[12] = tested on: Mast/stem cell growth factor receptor Kit (Homo sapiens), P10721 [UNDEFINED MUTATION]; test: Inhibition of c-KIT 560 to 578 deletion/T670I double mutant in human GISTT1 cells assessed as reduction in c-KIT autophosphorylation at Y703 residue at 0.1 uM to 3 uM after 1 hr by Western blot analysis; type: cell-based; method in brief: as §2
[13] = tested on: Mast/stem cell growth factor receptor Kit (Homo sapiens), P10721 [UNDEFINED MUTATION]; test: Inhibition of c-KIT 560 to 578 deletion mutant in human GISTT1 cells assessed as reduction in AKT phosphorylation at S473 residue at 0.1 uM to 3 uM after 1 hr by Western blot analysis; type: cell-based; method in brief: as §2
[14] = tested on: Mast/stem cell growth factor receptor Kit (Homo sapiens), P10721 [UNDEFINED MUTATION]; test: Inhibition of c-KIT 560 to 578 deletion mutant in human GISTT1 cells assessed as reduction in ERK phosphorylation at T202/Y204 residue at 0.1 uM to 3 uM after 1 hr by Western blot analysis; type: cell-based; method in brief: as §2
[15] = AUC (0 to t) in Sprague-Dawley rat at 1 mg/kg, iv measured after 2 to 720 mins by LC-tandem mass spectrometry analysis; type: ADME, organism-based; conditions: in vivo
Method in brief: (§3)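 Male Sprague-Dawley rats (190-210 g), fasted 12 h, randomized into two groups: 1 mg/kg i.v. or 10 mg/kg p.o., both formulated in 10% DMSO/90% of 5% glucose water. Blood sampled at 2-720 min (i.v.) or 5-720 min (p.o.). Plasma protein-precipitated with methanol, caffeine internal standard, LC-MS/MS. Noncompartmental analysis; triplicate, ±SD.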

[16] = Half-life in Sprague-Dawley rat at 10 mg/kg, po measured after 5 to 720 mins by LC-tandem mass spectrometry analysis; type: ADME, organism-based; conditions: in vivo; method in brief: as §3
[17] = Apparent volume of distribution in Sprague-Dawley rat at 10 mg/kg, po measured after 5 to 720 mins by LC-tandem mass spectrometry analysis; type: ADME, organism-based; conditions: in vivo; method in brief: as §3
[18] = Tmax in mouse at 1 mg/kg, iv measured after 2 to 720 mins by LC-tandem mass spectrometry analysis; type: ADME, organism-based; conditions: in vivo
[19] = Half-life in mouse at 10 mg/kg, po measured after 5 to 720 mins by LC-tandem mass spectrometry analysis; type: ADME, organism-based; conditions: in vivo
Method in brief: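 Mice dosed 1 mg/kg i.v. or 10 mg/kg p.o.; plasma drug levels by LC-MS/MS, parameters by noncompartmental analysis; values not from triplicate testing.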

Mus musculus [20] = test: Inhibition of c-KIT phosphorylation at Y719 residue in tumor of human GIST5R cells xenografted in nude mouse at 100 mg/kg, po administered as single dose and measured after 2 hrs; type: functional, organism-based
Method in brief: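 Female nu/nu mice bearing subcutaneous GIST-5R xenografts (cells in Matrigel, right flank) given one oral gavage dose of 100 mg/kg in HKI suspension (0.5% methocellulose/0.4% Tween80 in ddH2O). Tumors collected over a 2 h time course; p-c-KIT, p-ERK and p-AKT assessed by Western blot; plasma drug levels monitored in parallel.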

Mus musculus [21] = test: Inhibition of ERK phosphorylation at T202/Y204 residue in tumor of human GIST5R cells xenografted in nude mouse at 100 mg/kg, po administered as single dose and measured after 2 hrs; type: functional, organism-based
Method in brief: (§4)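 Female nu/nu mice bearing subcutaneous GIST-5R tumors (cells in Matrigel, right flank) given one oral dose of 100 mg/kg in 0.5% methylcellulose/0.4% Tween80. Tumors collected over a 2 h time course. p-c-KIT, p-ERK and p-AKT measured alongside plasma drug levels.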

Mus musculus [22] = test: Inhibition of AKT phosphorylation at […] residue in tumor of human GIST5R cells xenografted in nude mouse at 100 mg/kg, po administered as single dose and measured after 2 hrs; type: functional, organism-based; method in brief: as §4

Chain of Mast/stem cell growth factor receptor Kit (Homo sapiens), P10721 [UNDEFINED MUTATION] (P10721 whole entry, looked up, stated change not applied): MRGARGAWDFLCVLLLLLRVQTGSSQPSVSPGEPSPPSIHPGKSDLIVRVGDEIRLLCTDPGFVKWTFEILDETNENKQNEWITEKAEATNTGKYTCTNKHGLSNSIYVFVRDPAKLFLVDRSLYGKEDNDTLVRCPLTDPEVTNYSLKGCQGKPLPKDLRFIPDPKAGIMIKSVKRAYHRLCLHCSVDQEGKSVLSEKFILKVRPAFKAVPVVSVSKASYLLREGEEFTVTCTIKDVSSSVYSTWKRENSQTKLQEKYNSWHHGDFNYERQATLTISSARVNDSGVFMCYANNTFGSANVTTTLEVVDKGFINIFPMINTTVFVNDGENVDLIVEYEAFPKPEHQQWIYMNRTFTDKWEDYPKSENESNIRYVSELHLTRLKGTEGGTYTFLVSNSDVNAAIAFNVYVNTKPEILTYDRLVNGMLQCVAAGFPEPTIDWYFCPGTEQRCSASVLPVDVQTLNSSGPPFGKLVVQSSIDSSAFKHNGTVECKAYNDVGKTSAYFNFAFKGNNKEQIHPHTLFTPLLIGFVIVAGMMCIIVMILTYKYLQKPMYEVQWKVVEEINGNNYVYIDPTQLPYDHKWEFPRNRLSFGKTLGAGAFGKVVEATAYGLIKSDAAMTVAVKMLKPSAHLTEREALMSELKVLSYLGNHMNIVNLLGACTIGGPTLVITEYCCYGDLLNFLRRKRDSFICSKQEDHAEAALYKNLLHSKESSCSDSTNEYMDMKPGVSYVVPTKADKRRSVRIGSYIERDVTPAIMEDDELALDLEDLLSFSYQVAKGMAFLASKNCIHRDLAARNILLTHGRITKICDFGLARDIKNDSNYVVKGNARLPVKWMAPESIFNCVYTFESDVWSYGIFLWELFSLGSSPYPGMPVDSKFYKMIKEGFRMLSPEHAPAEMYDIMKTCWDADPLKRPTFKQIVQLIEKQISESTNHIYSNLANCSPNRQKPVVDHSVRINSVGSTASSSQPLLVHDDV
T1 sequence (P09619 whole entry, the tested form may be a part, canonical isoform): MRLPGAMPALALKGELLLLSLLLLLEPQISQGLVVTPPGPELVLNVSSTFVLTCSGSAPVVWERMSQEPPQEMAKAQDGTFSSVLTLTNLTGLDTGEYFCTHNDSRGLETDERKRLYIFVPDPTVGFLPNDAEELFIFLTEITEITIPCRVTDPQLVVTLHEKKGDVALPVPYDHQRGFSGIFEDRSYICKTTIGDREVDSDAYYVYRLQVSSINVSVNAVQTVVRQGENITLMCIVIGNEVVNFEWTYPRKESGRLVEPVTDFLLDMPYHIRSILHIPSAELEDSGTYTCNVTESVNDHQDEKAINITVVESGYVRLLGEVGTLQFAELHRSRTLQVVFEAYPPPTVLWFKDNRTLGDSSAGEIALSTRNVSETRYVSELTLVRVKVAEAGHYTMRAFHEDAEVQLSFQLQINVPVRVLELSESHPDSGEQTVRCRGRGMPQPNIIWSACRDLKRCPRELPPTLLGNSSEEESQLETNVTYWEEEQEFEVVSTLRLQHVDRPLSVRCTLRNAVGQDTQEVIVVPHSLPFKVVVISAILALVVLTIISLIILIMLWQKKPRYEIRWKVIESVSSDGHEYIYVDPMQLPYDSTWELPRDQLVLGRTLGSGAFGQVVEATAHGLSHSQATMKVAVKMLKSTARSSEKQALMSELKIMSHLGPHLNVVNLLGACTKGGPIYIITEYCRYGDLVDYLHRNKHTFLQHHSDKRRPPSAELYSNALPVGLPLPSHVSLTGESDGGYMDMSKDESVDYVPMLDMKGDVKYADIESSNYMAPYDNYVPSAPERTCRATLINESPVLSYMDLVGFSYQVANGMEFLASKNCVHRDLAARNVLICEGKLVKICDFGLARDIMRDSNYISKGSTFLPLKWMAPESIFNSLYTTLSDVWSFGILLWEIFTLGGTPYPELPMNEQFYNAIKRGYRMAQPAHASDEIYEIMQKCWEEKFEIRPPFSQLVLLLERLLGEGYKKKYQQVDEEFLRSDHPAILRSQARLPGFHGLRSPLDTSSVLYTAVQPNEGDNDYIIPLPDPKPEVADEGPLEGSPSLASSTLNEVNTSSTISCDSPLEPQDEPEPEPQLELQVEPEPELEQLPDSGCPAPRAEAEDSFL
Chain of Mast/stem cell growth factor receptor Kit (P10721 whole entry, the tested form may be a part): as the sequence (P10721 whole entry, looked up, stated change not applied) above
Chain of Casein kinase I isoform alpha (P48729 whole entry, the tested form may be a part, canonical isoform): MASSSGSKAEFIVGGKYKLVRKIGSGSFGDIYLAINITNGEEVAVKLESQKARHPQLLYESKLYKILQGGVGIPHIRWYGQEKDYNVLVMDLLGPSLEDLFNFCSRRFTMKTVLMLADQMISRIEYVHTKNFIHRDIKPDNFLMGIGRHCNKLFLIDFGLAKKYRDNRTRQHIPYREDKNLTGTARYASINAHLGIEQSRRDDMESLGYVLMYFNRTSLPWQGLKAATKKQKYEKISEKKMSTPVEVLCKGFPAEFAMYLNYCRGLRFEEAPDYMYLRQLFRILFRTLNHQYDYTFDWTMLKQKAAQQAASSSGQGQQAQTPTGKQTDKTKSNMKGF
Chain of Platelet-derived growth factor receptor alpha (P16234 whole entry, the tested form may be a part): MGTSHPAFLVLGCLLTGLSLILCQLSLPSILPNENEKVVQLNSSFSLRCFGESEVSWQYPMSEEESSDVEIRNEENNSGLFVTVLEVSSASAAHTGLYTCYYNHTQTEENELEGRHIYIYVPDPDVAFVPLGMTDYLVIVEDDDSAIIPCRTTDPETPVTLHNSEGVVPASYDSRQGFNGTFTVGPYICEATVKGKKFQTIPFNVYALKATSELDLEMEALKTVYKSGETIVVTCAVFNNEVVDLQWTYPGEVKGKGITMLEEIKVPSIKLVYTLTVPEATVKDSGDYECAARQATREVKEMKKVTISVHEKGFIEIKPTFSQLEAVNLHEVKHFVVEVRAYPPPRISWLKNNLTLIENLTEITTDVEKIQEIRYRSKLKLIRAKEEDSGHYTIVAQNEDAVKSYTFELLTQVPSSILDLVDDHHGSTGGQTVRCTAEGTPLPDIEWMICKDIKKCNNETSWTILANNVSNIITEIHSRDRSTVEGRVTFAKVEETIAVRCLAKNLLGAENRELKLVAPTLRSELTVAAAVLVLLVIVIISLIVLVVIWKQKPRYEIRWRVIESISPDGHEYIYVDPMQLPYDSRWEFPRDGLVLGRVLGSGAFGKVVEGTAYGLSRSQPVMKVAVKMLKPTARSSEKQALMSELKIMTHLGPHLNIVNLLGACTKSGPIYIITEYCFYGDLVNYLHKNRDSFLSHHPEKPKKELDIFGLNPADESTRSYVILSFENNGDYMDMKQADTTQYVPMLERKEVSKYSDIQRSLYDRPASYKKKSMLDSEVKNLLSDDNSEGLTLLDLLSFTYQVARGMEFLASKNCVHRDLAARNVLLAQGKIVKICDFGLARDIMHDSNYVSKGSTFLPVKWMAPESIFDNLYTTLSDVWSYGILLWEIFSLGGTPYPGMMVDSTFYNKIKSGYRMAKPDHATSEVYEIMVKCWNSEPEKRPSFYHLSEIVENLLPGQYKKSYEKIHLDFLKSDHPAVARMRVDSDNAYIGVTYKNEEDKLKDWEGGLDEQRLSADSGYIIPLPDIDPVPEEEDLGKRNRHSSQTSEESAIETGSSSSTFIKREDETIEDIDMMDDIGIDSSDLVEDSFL
Chain of Mast/stem cell growth factor receptor Kit (Homo sapiens), P10721 [D816H] (P10721 whole entry D816H, the tested form may be a part): as the sequence (P10721 whole entry, looked up, stated change not applied) above, with D816H counted along it

SMILES: O=C(CC(=O)Nc1ccc2c(/C=C/c3ccccn3)n[nH]c2c1)Nc1cccc(F)c1
- GI50 [1]: 6.84 µM
- EC50 [2]: 2.05 µM
- Activity [3]: 0%
- Activity [4]: 0%
- IC50 [5]: > 10 µM
- IC50 [6]: > 10 µM
- IC50 [7]: 7.78 µM
- IC50 [8]: 2.08 µM
- IC50 [9]: > 10 µM
- inhibition [10]: Active
- inhibition [11]: Active
- inhibition [12]: Active
- inhibition [13]: Active
- inhibition [14]: Active
- AUC(0-t) [15]: 259 ng·h/mL
- half-life [16]: 4.9 h
- Vz [17]: 86.8 L/kg
- Tmax [18]: 1.8 min
- half-life [19]: 1.6 h
- inhibition (Mus musculus [20]): inactive
- inhibition (Mus musculus [21]): inactive
- inhibition (Mus musculus [22]): inactive
